Results taken from ChEMBL document CHEMBL3751796, “Structure-Based Discovery of Novel Cyclophilin A Inhibitors for the Treatment of Hepatitis C Virus Infections” (J Med Chem, 2015).
Active and inactive are the calls of the source. The calls are words filed in the database; no cut-off is given here.

Tests used:
Mus musculus [1] = species: Mus musculus; experiment: Activation of calcium-dependent calcineurin phosphatase activity in ionomycin-stimulated BALB/c mouse assessed as production of IL-2 at 1 to 10 uM after 24 hrs by ELISA
How it was run: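 Mouse spleen cells, 2 × 10^6/well, stimulated with ionomycin 1 μg/mL and treated with a dose series for 24 h at 37 °C. Media from triplicate wells pooled. IL-2 measured by ELISA and calculated from IL-2 standards.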

Mus musculus [2] = experiment: Toxicity in BALB/c mouse assessed as changes in body weight at 50 mg/kg, iv for 2 weeks; format: organism-based; conditions: in vivo, 336 h
Hepatitis C virus [3] = experiment: Antiviral activity against HCV infected in human Huh7.5 cells assessed as inhibition of HCV-specific RNA by qRT-PCR method in presence of telaprevir; format: functional, organism-based; conditions: Hepacivirus hominis; Huh-7
Hepatitis C virus [4] = experiment: Antiviral activity against HCV genotype 1b Con1 infected in human Huh7 cells xenografted in immunodeficient NOD/SCID mouse assessed as inhibition of HCV RNA level in liver at 50 mg/kg, ip up to 14 days by qRT-PCR method; format: functional, organism-based; conditions: Hepacivirus hominis, isolate Con1, Huh-7
How it was run: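 NOD/SCID mice engrafted intrasplenically with Huh7 HCV-Con1b replicon cells (1 × 10^6 in PBS). From week 6, 50 mg/kg given ip for 14 days, five mice per group. Liver HCV RNA measured by SYBR Green qRT-PCR, 2^−ΔΔCT method, normalized to GAPDH, fold change vs controls.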

[5] = Selectivity index, ratio of CC50 for mock-infected human Huh7.5 cells to EC50 for recombinant HCV genotype 2a JFH1; parameters: species or system Huh-7
How it was run: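 Huh7.5 cells infected with JFH1-Luc virus (MOI 0.004, 5 h, 37 °C) in the presence of 3-fold serial dilutions. EC50 came from Renilla luciferase on day 3. CC50 came from MTT viability of mock-infected Huh7.5 cells treated in parallel. SI = CC50/EC50.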

Hepatitis C virus [6] = experiment: Antiviral activity against HCV genotype 1b Con1 infected in human Huh7.5 cells assessed as stimulation of ISG15 expression at 2 uM incubated up to 96 hrs by Western blot analysis; format: functional, organism-based; conditions: Hepacivirus hominis, isolate Con1, Huh-7, TDE = time-dependent effect
Hepatitis C virus [7] = experiment: Antiviral activity against HCV infected in human Huh7.5 cells assessed as inhibition of IL-8 level by ELISA in presence of telaprevir; format: functional, organism-based; conditions: Hepacivirus hominis; Huh-7
Hepatitis C virus [8] = experiment: Antiviral activity against HCV infected in human Huh7.5 cells assessed as inhibition of HCV-specific RNA by qRT-PCR method in presence of ribavirin; format: functional, organism-based; conditions: Hepacivirus hominis; Huh-7
Hepatitis C virus [9] = experiment: Antiviral activity against HCV genotype 1b Con1 infected in human Huh7.5 cells assessed as stimulation of STAT2 mRNA expression at 2 uM incubated up to 96 hrs by qRT-PCR method; format: functional, organism-based; conditions: Hepacivirus hominis, isolate Con1, Huh-7, TDE = time-dependent effect
How it was run: (§1)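 mRNA measured by SYBR Green qRT-PCR using the 2^−ΔΔCT method, normalized to GAPDH and expressed as fold change vs controls.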

Hepatitis C virus [10] = experiment: Antiviral activity against HCV genotype 1b Con1 infected in human Huh7 cells xenografted in immunodeficient NOD/SCID mouse assessed as inhibition of NS5B expression in liver at 50 mg/kg, ip up to 14 days by Western blot analysis; format: functional, organism-based; conditions: Hepacivirus hominis, isolate Con1, Huh-7
Hepatitis C virus [11] = experiment: Antiviral activity against HCV genotype 1b Con1 infected in human Huh7.5 cells assessed as inhibition of NS5A expression in membrane fractions at 2 uM by Western blot analysis; format: functional, organism-based; conditions: Hepacivirus hominis, isolate Con1, Huh-7
How it was run: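 Con1b replicon cells treated with 2 μM. Total lysates, and a membrane fraction prepared by hypotonic buffer, dounce homogenization, 220g spin and then 68 000g for 1 h at 4 °C, analyzed by Western blot for NS5A and NS5B.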

Hepatitis C virus [12] = experiment: Antiviral activity against HCV genotype 1b Con1 infected in human Huh7.5 cells assessed as upregulation of IFN-alpha mRNA expression incubated up to 96 hrs by qRT-PCR method; format: functional, organism-based; conditions: Hepacivirus hominis; isolate Con1; Huh-7; how it was run: as §1

Activity (Mus musculus [1]): Active
SMILES: COc1cc(C(C(=O)NC2CCCCC2)N(C(=O)Cc2c[nH]c3ccccc23)c2ccc(C(C)C)cc2)cc(OC)c1OC (configuration not stated)
Activity (Mus musculus [2]): Non-toxic | inhibition (Hepatitis C virus [3]): Active | inhibition (Hepatitis C virus [4]): Active | Ratio CC50/EC50 [5]: >19.2 | Activity (Hepatitis C virus [6]): tde | inhibition (Hepatitis C virus [7]): Active | inhibition (Hepatitis C virus [8]): Active | Activity (Hepatitis C virus [9]): tde | inhibition (Hepatitis C virus [10]): Active | inhibition (Hepatitis C virus [11]): Active | Activity (Hepatitis C virus [12]): Active
